In brackets after ≈: the same amount, converted by molar mass. Marks after values point to notes of the source that are not given here.
How the values were obtained:
[1] = target: T1, rSULT1A1 (Rattus norvegicus, UniProt P17988); experiment: Reversibility of the effect of GSSG on rSULT1A1 by reduction with DTT; format: biochemical; settings: 25°C 1 hr pretreatment; 2-naphthol 250 μM, 4′-OH PCB 6 100 μM; mean and SD, n=3
[2] = Solubility of OHPCBs in the SULT assay buffer by light scattering at 400 nm; format: physicochemical
[3] = target: T2, rSULT2A3 (Rattus norvegicus, UniProt P22789); experiment: Inhibition of rSULT2A3-catalyzed sulfation of DHEA; format: biochemical; settings: for Inhibition of rSULT2A3 reached: DHEA as substrate, within solubility limits
T2 sequence (P22789 1-284): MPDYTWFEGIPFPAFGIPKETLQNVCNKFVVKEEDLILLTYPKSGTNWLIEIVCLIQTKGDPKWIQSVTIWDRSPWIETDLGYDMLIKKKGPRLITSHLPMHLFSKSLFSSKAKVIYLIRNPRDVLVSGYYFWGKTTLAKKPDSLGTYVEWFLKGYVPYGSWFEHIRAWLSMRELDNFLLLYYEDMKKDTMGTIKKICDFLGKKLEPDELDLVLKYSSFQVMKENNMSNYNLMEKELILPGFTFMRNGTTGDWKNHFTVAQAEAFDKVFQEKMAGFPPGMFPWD

[4] = target: T1, rSULT1A1; experiment: Sulfation of OHPCBs by rSULT1A1 pretreated with GSH or GSSG; format: biochemical; settings: for Sulfation at varying OHPCB concentrations, rSULT1A1 pretreated with 1 mM GSSG: Fig. 3B; for Substrate inhibition in both reduced and oxidized rSULT1A1-catalyzed reactions: 1 mM GSH or 1 mM GSSG pretreatment; for Sulfation by GSSG-pretreated rSULT1A1 compared with GSH-pretreated enzyme: 1 mM GSSG vs 1 mM GSH, Fig. 3A
Procedure, shortened: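 DTT was stripped from purified enzyme by gel filtration at 4°C, leaving less than 0.06 mM. Enzyme was held 1 h at 25°C under argon with 1 mM GSH or GSSG, and GSH was checked by DTNB. Assays used 0.75 μg enzyme, 0.25 M phosphate pH 7.0, 200 μM PAPS and no 2-mercaptoethanol, 6 min at 37°C. Test compound was 100 μM or varied. PAP formation was corrected by a no-compound blank, in duplicate or triplicate.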

[5] = tested on: hSULT2A1; settings: ref Liu et al., 2006; cited from earlier work
[6] = target: T1, rSULT1A1; experiment: Inhibition of rSULT1A1-catalyzed sulfation of 2-naphthol; format: biochemical
[7] = target: T1, rSULT1A1; experiment: Assay of OHPCBs as potential substrates of rSULT1A1; format: biochemical; settings: presence of reducing agents; within limits of solubility
Procedure, shortened: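 Recombinant rat SULT1A1 was expressed in E. coli at 29°C without IPTG and purified by PAP-agarose affinity with a PAP gradient in DTT-containing buffer. […] Substrate-dependent PAP formation was the read-out.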

[8] = 37 °C, pH 7, aqueous buffer, kinetic from dmso stock
[9] = 37°C, 0.25 M potassium phosphate pH 7.0, […] (v/v) acetone, 7.5 mM 2-mercaptoethanol, light scattering

T1 sequence (P17988 whole entry): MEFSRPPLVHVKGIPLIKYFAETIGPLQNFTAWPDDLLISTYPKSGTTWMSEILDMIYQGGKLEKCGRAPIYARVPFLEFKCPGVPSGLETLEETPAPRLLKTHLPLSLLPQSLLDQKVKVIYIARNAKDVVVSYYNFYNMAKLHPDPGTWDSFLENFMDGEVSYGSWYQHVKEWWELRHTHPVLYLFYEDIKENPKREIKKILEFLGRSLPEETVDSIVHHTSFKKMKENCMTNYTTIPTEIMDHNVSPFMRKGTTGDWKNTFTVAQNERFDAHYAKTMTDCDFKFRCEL

For `Oc1ccc2ccccc2c1` [2-Naphthol], the “Rate of sulfation, rSULT1A1 pretreated with 1 mM GSSG” value [1] was 50.2±2.1 ^c nmoles of product/mg/min and the “Rate of sulfation, rSULT1A1 pretreated with 5 mM DTT” value [1] was 38.3±4.7 nmoles of product/mg/min.

Compound `Oc1ccc(-c2ccc(Cl)cc2)c(Cl)c1` [4-OH PCB 8, 2,4′-Dichloro-biphenyl-4-ol] has a Solubility [2, 8] of no less than 500 µM and an IC50 [3] of roughly 400 µM.

With `Oc1c(Cl)cc(-c2ccccc2)cc1Cl` [4-OH PCB 14] the Solubility [2, 9] was no less than 1000 µM and the “Sulfation at varying OHPCB concentrations, rSULT1A1 pretreated with 1 mM GSSG” value [4] was “concentration-dependent sulfation”.

In the case of `Oc1c(Cl)cc(-c2ccccc2Cl)cc1Cl` [4-OH PCB 34], the Solubility [2, 9] is given as 300 µM (≈ 82.1 µg/mL) and the “Substrate activity for hSULT2A1” value [5] is given as “good substrates”.

For `Oc1ccc(-c2ccc(Cl)cc2)cc1` [4′-OH PCB 3], the Solubility [2, 9] was 300 µM (≈ 61.4 µg/mL).

In the case of `Oc1ccc(-c2ccccc2Cl)cc1Cl` [4′-OH PCB 6, 3,2′-Dichloro-biphenyl-4-ol], the Solubility [2, 8] is reported as 250 µM (≈ 59.8 µg/mL), the IC50 [6] is reported as 22.7 µM and the “Inhibition of rSULT2A3 reached” value [3] is reported as “less than 50%”. The “Sulfation at varying OHPCB concentrations, rSULT1A1 pretreated with 1 mM GSSG” value [4] was “concentration-dependent sulfation” and the “Rate of sulfation, rSULT1A1 pretreated with 1 mM GSSG” value [1] was 37.3±4.0 nmoles of product/mg/min.

In the case of `Oc1ccc(-c2cc(Cl)ccc2Cl)cc1` [4′-OH PCB 9], the Solubility [2, 9] is reported as 500 µM (≈ 120 µg/mL), the “Inhibition of rSULT2A3 reached” value [3] is reported as “full inhibition” and the “Substrate inhibition in both reduced and oxidized rSULT1A1-catalyzed reactions” value [4] is reported as “presence of substrate inhibition”. The “Sulfation by GSSG-pretreated rSULT1A1 compared with GSH-pretreated enzyme” value [4] was “only slightly increased” and the “Inhibition of hSULT2A1” value [5] was “potent inhibitor”.

In the case of `Oc1ccc(-c2ccc(Cl)c(Cl)c2)cc1` [4′-OH PCB 12], the Solubility [2, 9] is reported as no less than 500 µM.

Work on `Oc1ccc(-c2ccc(Cl)cc2Cl)cc1Cl` [4′-OH PCB 25] yielded a Solubility [2, 9] of 100 µM (≈ 27.4 µg/mL).

In the case of `Oc1ccc(-c2ccc(Cl)c(Cl)c2)c(Cl)c1` [4′-OH PCB 33, 2,3′,4′-Trichloro-biphenyl-4-ol], the Solubility [2, 8] is reported as 50 µM (≈ 13.7 µg/mL), the IC50 [6] is reported as 26.2 µM and the “Inhibition of rSULT2A3 reached” value [3] is reported as “less than 50%”. The “Sulfation at varying OHPCB concentrations, rSULT1A1 pretreated with 1 mM GSSG” value [4] was “concentration-dependent sulfation”.

In the case of `Oc1ccc(-c2ccc(Cl)c(Cl)c2)cc1Cl` [4′-OH PCB 35], the Solubility [2, 9] is reported as 50 µM (≈ 13.7 µg/mL) and the “Substrate inhibition with rSULT1A1” value [7] is reported as “did not show substrate inhibition”.

In the case of `Oc1ccc(-c2cc(Cl)cc(Cl)c2)cc1Cl` [4′-OH PCB 36], the Solubility [2, 9] is reported as 50 µM (≈ 13.7 µg/mL) and the “Inhibition of rSULT1A1 reached” value ([6]; 2-naphthol as substrate, up to full inhibition or limit of solubility) is reported as “about 65%”.

For `Oc1c(Cl)cc(-c2ccc(Cl)cc2Cl)cc1Cl` [4′-OH PCB 68], the Solubility [2, 9] is listed as 50 µM (≈ 15.4 µg/mL) and the “Substrate activity for hSULT2A1” value [5] is listed as “good substrates”.

In the case of `Oc1ccc(Cl)cc1-c1ccc(Cl)c(Cl)c1` [6′-OH PCB 35], the Solubility [2, 9] is reported as 100 µM (≈ 27.4 µg/mL), the “Substrate inhibition with rSULT1A1” value [7] is reported as “did not show substrate inhibition” and the “Substrate inhibition in both reduced and oxidized rSULT1A1-catalyzed reactions” value [4] is reported as “absence of substrate inhibition”. For the same compound, the “Sulfation by GSSG-pretreated rSULT1A1 compared with GSH-pretreated enzyme” value [4] was “only slightly increased”.

From PMC2677757 (Drug metabolism and disposition: the biological fate of …, 2009)
